Screens from PubChem BioAssay.
697 NFkB inh: inhibitors of PMA/ionomycin-induced NF-kB reporter, 697 cells, primary screen, B-cell NF-kB inhibitor project, cell-based, luminescence, uHTS; 697 B-cell NF-kB luciferase reporter, 16 h; inhibition, % at 4 µM; actives 0.33% (n = 330,000); in the data active = inhibition above about 35%
HSF1 inhib: HSF1 inhibitors in luciferase reporter cells, primary screen, cell-based, NIH3T3, luminescence; NIH3T3-HGL HSE-luciferase, MG132-induced, luminescence 8 h; stronger effect = lower value; activity change, negative = inhibition, % at 7.5 µM (by protocol); actives 0.77% (n = 300,000); AID 2098, 2009;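 active = more than half of replicate wells show activity change below -50%, luminescence cut by over half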;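 note: luciferase reports HSF-1 transcriptional activity via heat shock element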
GPR7 antagonist: GPR7 receptor antagonists, primary screen, cell-based, fluorescence, single concentration; AID 1861, 2009; GPR7-expressing cells, fluorescence antagonist assay; inhibition, % at 4.4 µM; Neuropeptides B/W receptor type 1 (Homo sapiens), P48145; actives 1.1% (n = 290,000); in the data active = inhibition above about 16%, passing the limit was not always enough;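 note: cells stimulated with the agonist NPW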
Target sequence (P48145 whole entry, looked up): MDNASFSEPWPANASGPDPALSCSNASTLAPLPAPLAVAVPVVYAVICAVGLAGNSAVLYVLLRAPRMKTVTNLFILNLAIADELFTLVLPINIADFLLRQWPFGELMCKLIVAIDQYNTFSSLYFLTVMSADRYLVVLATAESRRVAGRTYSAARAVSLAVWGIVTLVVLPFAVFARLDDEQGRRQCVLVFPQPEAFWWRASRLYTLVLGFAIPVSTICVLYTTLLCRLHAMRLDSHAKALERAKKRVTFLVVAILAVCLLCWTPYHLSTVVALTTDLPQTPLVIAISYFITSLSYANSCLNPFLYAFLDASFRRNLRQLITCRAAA
T cruzi repl: inhibitors of intracellular T. cruzi growth, primary screen, luminescence, NIH3T3 host cells; T. cruzi beta-gal in NIH3T3, 90 h; inhibition, % (test concentration not listed); actives 1.4% (n = 300,000);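 active = mean inhibition across valid replicates above about 55%, limit read from the data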;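 note: signal also drops with host cell toxicity which is not excluded here; higher percent means less beta-gal luminescence so fewer parasites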
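System: NIH/3T3 fibroblasts plus reporter T. cruzi. Medium: DMEM plus 2% FBS. Probe or stimulus: 5000 reporter trypomastigotes per well. Compound: single 50 nL compound addition per well in DMSO. Incubation: co-culture of at least 90 h after 3 h attachment. Detection: GalScreen β-gal luminescence, detergent lysis, 60 min. Evaluation: parasite load inhibition, %.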
Jurkat NFkB inh: inhibitors of induced NF-kB luciferase reporter, primary screen, TCR NF-kB activation inhibitor project, cell-based, luminescence, uHTS; Jurkat, PMA/ionomycin-induced NF-kB luciferase reporter; inhibition, % at 4 µM; actives 0.53% (n = 330,000); in the data active = inhibition above about 50%
HSF-1 act: HSF-1 activators, primary screen, NIH3T3-HGL cells, MG132 stress, luminescence, single point | actives 1.7% (n = 300,000) | activation, % at 9 µM | AID 504408, 2011 | NIH3T3-HGL HSF-1 luciferase reporter, 8 h; 100% = twice DMSO control signal;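 active = mean replicate activation of at least 50% with a set share of replicates each reaching 50%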
GPR7 antag conf: GPR7 receptor antagonists, confirmation, cell-based, fluorescence, single concentration. actives 52% (n = 2,400). shares compounds with GPR7 antagonist. inhibition, % at 4.4 µM. GPR7-expressing cells, calcium fluorescence antagonist mode; in the data active = inhibition above about 24%;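 note: stimulated with the GPR7 agonist NPW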
MCHR1 antag: MCHR1 antagonists in cells, counter-screen for GPR7 antagonist project, cell-based, fluorescence, human. MCHR1-expressing cells, fluorescence antagonist assay. inhibition, % at 4.4 µM. shares compounds with GPR7 antagonist. AID 2148, 2009. actives 62% (n = 2,400); in the data active = inhibition above about 22%
A number is an active result; . = inactive; / = not tested or not shown. Rows were chosen to be rich in hits. Some 4.8% of all compounds tested hit in one or more screens of this group.

SMILES	697 NFkB inh	HSF1 inhib	GPR7 antagonist	T cruzi repl	Jurkat NFkB inh	HSF-1 act	GPR7 antag conf	MCHR1 antag
O=C(NCC(c1ccco1)N1CCN(c2ccccc2)CC1)C(=O)NC1CCCCC1 (stereo not drawn)	.	.	/	.	.	.	/	/
COC(=O)c1ccc(C(=O)OC)c(NC(=O)CSc2nc(-c3ccco3)cc(C(F)(F)F)n2)c1	/	/	.	/	/	/	/	/
CC(C)Oc1cccc(C(=O)C2CCCN(Cc3ccc4nonc4c3)C2)c1 (stereo not drawn)	.	.	.	.	.	.	/	/
COc1ccc(/C=N/NC(=O)c2cccc(Br)c2)cc1COc1ccccn1	.	.	30.7	.	.	.	.	48.0
COc1ccc(C(=O)c2sc(Nc3cccc(OC)c3)c(C(=O)Nc3cccc(C)c3C)c2N)cc1	.	.	79.2	.	.	.	.	77.0
O=C(NCc1ccc(Cl)cc1)C1CCCN(c2cnccn2)C1 (stereo not drawn)	.	.	.	.	.	.	/	/
COc1ccc(C(=O)NCCc2ccccc2)cc1[N+](=O)[O-]	.	.	31	.	.	.	.	.
O=C(NCc1ccccc1Cl)c1cc2c(s1)CS(=O)(=O)C2	.	.	.	.	.	.	/	/
COc1cccc(CN2CCN(C(=O)Nc3ccc([N+](=O)[O-])cc3)CC2)c1	.	.	29	.	.	.	41	68
COc1ccc(CN(CCC(c2ccccc2)C2CCOC(C)(C)C2)C(C)=O)cc1 (stereo not drawn)	.	.	23.7	.	.	.	.	26.2
CC(=O)c1ccc(NC(=S)NC(=O)/C=C/c2ccc(F)cc2)cc1	.	.	47.8	.	.	.	.	.
CC(=O)Oc1ccc2ccccc2c1C(NC(=O)Cc1ccccc1)c1ccc(Cl)cc1 (stereo not drawn)	.	.	.	.	.	.	/	/
CCCS(=O)(=O)c1nc(S(=O)(=O)c2ccc(C)cc2)c(N2CCCC2)s1	.	.	.	.	.	.	/	/
CC(=O)c1cccc(NS(=O)(=O)c2ccc(C(=O)Nc3ccccc3)cc2)c1	.	.	21.5	.	.	.	28.9	49.6
CC1CC(C)C[N+](=C2C=C(N3CCCC3)CC(C)(C)C2)C1 (stereo not drawn)	/	.	49.6	58.6	/	.	58.0	53.4
O=Cc1c(NCc2ccccc2Cl)c2ccccc2[nH]c1=O	.	.	.	.	.	.	/	/
N#CC(C#N)=C1C=C2C=C(N3CCCCC3)CCC2CC1 (stereo not drawn)	/	/	74.3	/	/	/	93.0	109.2
CCOc1ccccc1C1C(C(=O)OC)=C(N)OC2=C1C(=O)CCC2 (stereo not drawn)	.	.	.	.	.	.	/	/
Cc1cc(NCc2ccccn2)n2nc(C)c(-c3ccc(Cl)cc3)c2n1	.	/	.	/	.	/	/	/
Cc1sc(NC(=O)C2CCCCC2C(=O)O)c(C(N)=O)c1C (stereo not drawn)	.	.	22	.	.	.	.	.
CCN(CC(=O)NCCc1ccccc1)S(=O)(=O)c1ccc(Br)cc1	.	.	.	.	.	.	/	/
CNC(=O)CCn1nc(-c2ccc(Cl)cc2)c2ccccc2c1=O	.	.	24.2	.	.	.	.	.
CCN1CCN(C(=O)c2cnn3c(C(F)F)cc(-c4ccc(C)cc4)nc23)CC1	.	.	.	.	.	.	/	/
CC(C)CNS(=O)(=O)c1ccc(NC(=O)Cn2nc(-c3ccc(F)cc3)ccc2=O)cc1	.	.	33	.	.	.	.	.
CCN1CCN(C(c2ccc(C(F)(F)F)cc2)c2ccc3cccnc3c2O)CC1 (stereo not drawn)	.	.	.	.	.	.	/	/
SMILES	697 NFkB inh	HSF1 inhib	GPR7 antagonist	T cruzi repl	Jurkat NFkB inh	HSF-1 act	GPR7 antag conf	MCHR1 antag
COc1ccc(CCNC(=O)CN(c2ccccc2OC)S(C)(=O)=O)cc1OC	.	.	.	.	.	.	/	/
Cc1ccc(S(=O)(=O)N(C)C)cc1NC(=O)CN1C(=O)NC2(CCCc3ccccc32)C1=O (stereo not drawn)	.	.	.	.	.	.	/	/
CC(=O)c1ccc(N2CCN(C(=O)c3cc4c(s3)CCCC4)CC2)cc1	.	.	26.0	.	.	.	30.3	61.0
COc1ccc2[nH]c(=O)c(CN(C(=O)c3ccccn3)C3CCCCC3)cc2c1	.	.	23.4	.	.	.	.	.
O=C(NCc1ccco1)c1nc2ccccc2s1	.	.	.	.	.	.	/	/
C/C(=N\NC1=NCCN1)c1ccccc1	.	.	.	.	.	.	/	/
COc1cc2c(cc1OC)C(COc1cccc(C(F)(F)F)c1)NCC2 (stereo not drawn)	.	.	.	.	.	.	/	/
O=C(O)C[C@@H](CNC(=O)COc1ccc2ccc(=O)oc2c1)c1ccc(Cl)cc1	.	.	.	.	.	.	/	/
CCOC(=O)C1=C(C)c2ccccc2N(S(=O)(=O)C(F)(F)F)C1C(=O)OCC (stereo not drawn)	.	/	/	/	/	/	/	/
CC(C)c1ccc(NC2CCCN(C(=O)CC3CCCC3)C2)cc1 (stereo not drawn)	.	.	35.2	.	.	.	30.2	26.9
CCOC(=O)Cn1cc(/C=N/NC(=O)c2cc3ccccc3o2)c2ccccc21	.	.	26	.	.	.	.	28
CC(C)(C)SCCNC(=O)Nc1ccccc1	.	.	.	.	.	.	/	/
COc1ccc(CCNC(=O)C2CC(c3ccccc3[N+](=O)[O-])=NO2)cc1 (stereo not drawn)	.	.	.	.	.	.	/	/
OC(CNCc1ccccc1)c1ccccc1 (stereo not drawn)	.	.	.	.	.	.	/	/
CCOC(=O)Cn1nc(C)c(NC(=O)COc2cccc(Cl)c2)c1C	.	/	.	/	.	/	/	/
Cc1nc(NCc2ccccn2)c2c3c(sc2n1)CCCC3	.	.	31.8	.	.	.	25.1	21.5
Cc1c(Cl)ccc2c1NC(=O)[C@]21N[C@@H](Cc2ccccc2)[C@H]2C(=O)N(c3ccc(F)cc3)C(=O)[C@H]21	.	.	35.7	.	.	.	67.4	69.4
CCC(=O)Nc1cccc(NC(=O)CSc2nnnn2Cc2ccccc2)c1	.	.	22.6	.	.	.	.	.
COc1cc(C2C(Oc3ccccc3C)C(=O)N2Cc2ccc(F)cc2)cc(OC)c1OC (stereo not drawn)	.	.	22.8	.	.	.	.	22.7
